# Published values pooled from the literature.
# Each line is one published result; the experiments were not run side by side.
# Cell line: MCF7
# Effect on: cell growth or viability
SMILES,test,setting,IC50
COc1cccc2c1C(=O)c1c(O)c3c(c(O)c1C2=O)C[C@@](O)(C(=O)CO)C[C@@H]3O[C@H]1C[C@H](N)[C@H](O)[C@H](C)O1,MTT,48 h,3.1 µM
O=[N+]([O-])c1cc(Br)c(O)c(C=NNc2ccccc2)c1,MTT,24 h,6.4 µM
O=C(NO)Nc1nc2c(Cl)cc(Cl)cc2c(=O)n1-c1ccccc1,MTT,48 h,> 200 µM
CNC(=S)N/N=C/c1cccc2cc3ccccc3nc12,MTT,48 h,18.8 µM
O=[N+]([O-])c1cc(I)c(O)c(C=NNc2ccccc2)c1,MTT,24 h,7.76 µM
C=CCN1C(=O)C(=Nc2cccc(C)c2)c2ccccc21,MTT,48 h,> 100 µM
COc1ccc2c(-c3ncc(-c4ccccc4)o3)nn(Cc3ccccc3)c2c1,,48 h,88 µM
Cc1nc2ccc(-c3ccc(F)c(F)c3)cc2c(O)c1C(=O)O,MTT,48 h,≥ 100 µM
CC(=O)O[C@H]1C(=O)[C@@]2(C)[C@H]([C@H](OC(=O)c3ccccc3)[C@]3(O)C[C@H](OC(=O)[C@H](O)[C@@H](NC(=O)c4ccccc4)c4ccccc4)C(C)=C1C3(C)C)[C@]1(OC(C)=O)CO[C@@H]1C[C@@H]2O,,,0.00751 µM
CC(C)c1cccc(C(C)C)c1N=C1C(=O)N(Cc2cccc(Cl)c2)c2ccccc21,MTT,48 h,46.5 µM
NS(=O)(=O)c1ccc(-n2nc(C(=O)NN=Cc3ccccc3O)cc2-c2ccccc2)cc1,fluorescence,48 h,18 µM
Fc1ccccc1Nc1nc(-c2ccncc2)nc2c1CNCC2,MTT,,> 100 µM
Cc1ccc(C(C)C)c(OC2=C(Cl)C(=O)c3ccccc3C2=O)c1,MTT,24 h,4.59 µg/mL
COc1cccc(N=C2SCC(=O)N2c2nnc(-c3ccc(C(F)(F)F)cc3N=C3SCC(=O)N3c3cccc(OC)c3)s2)c1,MTT,,78.3 µM
C[C@H]1[C@H](C)CC[C@]2(C)CC[C@]3(C)C(=CC(=O)[C@@H]4[C@@]5(C)CC[C@@H](O)[C@](C)(C(=O)NCc6cn(-c7ccccc7C(F)(F)F)nn6)[C@@H]5CC[C@]43C)[C@H]12,MTT,24 h,83.4 µM
O=[N+]([O-])c1ccc(O)c(C=NNc2ccc(Br)cc2)c1,MTT,24 h,8.67 µM
O=C1C(=Nc2ccccc2I)c2ccccc2N1Cc1cccc(Cl)c1,MTT,48 h,13.5 µM
O=C1CS/C(=N\c2cc(C(F)(F)F)ccc2-c2nnc(N3C(=O)CS/C3=N\c3cc(O)cc(Br)c3)s2)N1c1cc(O)cc(Br)c1,MTT,,73.5 µM
NS(=O)(=O)c1ccc(-n2nc(C(=O)NN3C(=O)CCC3=O)cc2-c2ccccc2)cc1,fluorescence,48 h,32.5 µM
c1ccc(Cn2nc(-c3nc(-c4ccccc4)n[nH]3)c3ccccc32)cc1,,48 h,97.4 µM
O=C(/C=C/c1ccc(F)cc1)c1nc2ccccc2n1Cc1cn([C@@H]2O[C@H](CO)[C@H](O)[C@H](O)[C@H]2O)nn1,LDH,48 h,1.99 µM
Fc1ccc2c(-c3nnc(Cc4ccccc4)s3)nn(Cc3ccccc3)c2c1,,48 h,161 µM
COc1cc(N=C2C(=O)N(Cc3ccccc3)c3ccccc32)cc(OC)c1,MTT,48 h,0.56 µM
COc1cc(C2C3=C(Nc4nc(SC)[nH]c(=O)c42)c2ccccc2C3=O)ccc1O (centres unmarked),MTT,72 h,> 1000 µM
COc1cc([C@@H]2c3cc4c(cc3[C@@H](O[C@@H]3O[C@@H]5CO[C@@H](C)O[C@H]5[C@H](O)[C@H]3O)[C@H]3COC(=O)[C@H]23)OCO4)cc(OC)c1O,MTT,48 h,10.9 µM
O=C1C(=Nc2ccc(Cl)cc2)c2ccccc2N1Cc1ccc([N+](=O)[O-])cc1,MTT,48 h,2.65 µM
O=[N+]([O-])c1cc(Br)c(O)c(C=NNc2ccc(C(F)(F)F)cc2)c1,MTT,24 h,8 µM
CC(=O)O[C@@H]1[C@@H](OC(C)=O)[C@H](OC(C)=O)CO[C@H]1n1cc(Cn2c(C(C)=O)nc3ccccc32)nn1,LDH,48 h,2.73 µM
C/C(=N\C(=O)/N=C(\C)c1c(O)c2ccccc2oc1=O)c1c(O)c2ccccc2oc1=O,MTT,48 h,14.6 µM
O=C1CS/C(=N\c2ccc(F)cc2O)N1c1nnc(-c2ccc(C(F)(F)F)cc2/N=C2\SCC(=O)N2c2ccc(F)cc2O)s1,MTT,,18.1 µM
C/C(=N\C1CCCCC1/N=C(\C)c1c(O)c2ccccc2oc1=O)c1c(O)c2ccccc2oc1=O (centres unmarked),MTT,48 h,66.4 µM
O=C(CCc1ccc(Cl)cc1)N1C(=O)C(=Nc2ccc(Cl)cc2Br)c2ccccc21,MTT,48 h,34.1 µM
O=C1C(Cl)=C(n2ccnc2)C(=O)c2ccccc21,MTT,24 h,48.8 µg/mL
O=C1Nc2ccccc2/C1=N/N=C/c1cccc([N+](=O)[O-])c1,MTT,24 h,48.9 µg/mL
Fc1ccc(NC(=S)N/N=C/c2cccc3cc4ccccc4nc23)cc1,MTT,48 h,> 50 µM
O=S(=O)([O-])c1ccc(O)c(C=NNC(=S)Nc2cccc3ccccc23)c1.[Na+],MTT,48 h,> 800 µg/mL
O=C(C=Cc1ccc(OCCCOc2ccc(C=CC(=O)c3cccs3)cc2)cc1)c1cccs1,MTT,48 h,30.1 µM
COc1cccc2c1C(=O)c1c(O)c3c(c(O)c1C2=O)C[C@@](O)(C(=O)CO)C[C@@H]3O[C@H]1C[C@H](N)[C@H](O)[C@H](C)O1,MTT,24 h,3.94 µM
NNc1nc2c(Cl)cc(Cl)cc2c(=O)n1-c1ccc(F)cc1,MTT,48 h,> 200 µM
Clc1ccc(Cn2nc(-c3nc(-c4ccccc4)no3)c3ccccc32)c(Cl)c1,,48 h,66.5 µM
O=C1C(=Nc2ccccc2Br)c2ccccc2N1Cc1ccccc1,MTT,48 h,2.16 µM
O=c1[nH]cc(F)c(=O)[nH]1,MTT,48 h,11.3 µM
COc1cccc2c1C(=O)c1c(O)c3c(c(O)c1C2=O)C[C@@](O)(C(=O)CO)C[C@@H]3O[C@H]1C[C@H](N)[C@H](O)[C@H](C)O1,LDH,48 h,1.81 µM
O=C(O)c1cn(Cc2ccc(C(F)(F)F)cc2)c2ccc(Oc3ccccc3)cc2c1=O,MTT,48 h,21.2 µM
Cc1ccc(CN2C(=O)C(=Nc3cccc(Cl)c3)c3ccccc32)cc1,MTT,48 h,2.26 µM
COc1ccc(N(Cc2csc(-c3ccc(Br)cc3)n2)C(=O)CCCCCC(=O)NO)cc1,MTT,72 h,9.21 µM
C#Cc1cccc(Nc2ncnc3cc(OCCOC)c(OCCOC)cc23)c1,MTT,48 h,> 20 µM
O=C1CS/C(=N\c2cc(C(F)(F)F)ccc2-c2nnc(N3C(=O)CS/C3=N\c3ccc(-c4ccccc4)cc3)s2)N1c1ccc(-c2ccccc2)cc1,MTT,,90.1 µM
CCOC(=O)C(=CNc1ccc(Oc2ccccc2)cc1)C(=O)OCC,MTT,24 h,102 µM
C/C(=N\N=C(/C)c1c(O)c2ccccc2oc1=O)c1c(O)c2ccccc2oc1=O,MTT,48 h,33.6 µM
CCOC(=O)c1c(C)nc2ccc(-c3ccc(F)cc3F)cc2c1O,MTT,48 h,27 µM
C[C@H]1[C@H](C)CC[C@]2(C)CC[C@]3(C)C(=CC(=O)[C@@H]4[C@@]5(C)CC[C@@H](O)[C@](C)(C(=O)NCc6cn(-c7cccc(C(F)(F)F)c7)nn6)[C@@H]5CC[C@]43C)[C@H]12,MTT,24 h,73.2 µM
NNc1nc2ccc(Br)cc2c(=O)n1-c1ccc(Cl)cc1,MTT,48 h,12.8 µM
O=C(O)c1c[nH]c2ccc(Oc3ccccc3)cc2c1=O,MTT,24 h,311 µM
C[C@H]1[C@H](C)CC[C@]2(C)CC[C@]3(C)C(=CC(=O)[C@@H]4[C@@]5(C)CC[C@@H](O)[C@](C)(C(=O)NCc6cn(-c7ccccc7)nn6)[C@@H]5CC[C@]43C)[C@H]12,MTT,24 h,124 µM
c1ccc(Cn2nc(-c3ncc(-c4ccccc4)s3)c3ccccc32)cc1,,48 h,73.8 µM
